14 compounds from PubChem BioAssay can be followed below.

Test [1] can be described thus: Her2 expression decrease, cell viability multiplex – SKBR3 breast tumor cells, AlphaScreen, ATP viability, primary screen (AID 461;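 active means Her2 level under about 52% in both replicate screens, with viability over 70% of control, limit read from the data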;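 on Her2 level: lower value means less Her2 protein in the cells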;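 on viability: percent of carrier control wells set as 100% viability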). The note with it: SKBR3 Her2 protein level, 18-24 h, measured here: SKBR3 viability, ATP luminescence, at 10 µM.
For test [2], the target named is Receptor tyrosine-protein kinase erbB-2 (Homo sapiens) (UniProt P04626). The test is described as above. The conditions noted are these: 18-24 h, at 10 µM, stronger effect = lower value.
Chain of Receptor tyrosine-protein kinase erbB-2 (Homo sapiens) (P04626 whole entry, looked up): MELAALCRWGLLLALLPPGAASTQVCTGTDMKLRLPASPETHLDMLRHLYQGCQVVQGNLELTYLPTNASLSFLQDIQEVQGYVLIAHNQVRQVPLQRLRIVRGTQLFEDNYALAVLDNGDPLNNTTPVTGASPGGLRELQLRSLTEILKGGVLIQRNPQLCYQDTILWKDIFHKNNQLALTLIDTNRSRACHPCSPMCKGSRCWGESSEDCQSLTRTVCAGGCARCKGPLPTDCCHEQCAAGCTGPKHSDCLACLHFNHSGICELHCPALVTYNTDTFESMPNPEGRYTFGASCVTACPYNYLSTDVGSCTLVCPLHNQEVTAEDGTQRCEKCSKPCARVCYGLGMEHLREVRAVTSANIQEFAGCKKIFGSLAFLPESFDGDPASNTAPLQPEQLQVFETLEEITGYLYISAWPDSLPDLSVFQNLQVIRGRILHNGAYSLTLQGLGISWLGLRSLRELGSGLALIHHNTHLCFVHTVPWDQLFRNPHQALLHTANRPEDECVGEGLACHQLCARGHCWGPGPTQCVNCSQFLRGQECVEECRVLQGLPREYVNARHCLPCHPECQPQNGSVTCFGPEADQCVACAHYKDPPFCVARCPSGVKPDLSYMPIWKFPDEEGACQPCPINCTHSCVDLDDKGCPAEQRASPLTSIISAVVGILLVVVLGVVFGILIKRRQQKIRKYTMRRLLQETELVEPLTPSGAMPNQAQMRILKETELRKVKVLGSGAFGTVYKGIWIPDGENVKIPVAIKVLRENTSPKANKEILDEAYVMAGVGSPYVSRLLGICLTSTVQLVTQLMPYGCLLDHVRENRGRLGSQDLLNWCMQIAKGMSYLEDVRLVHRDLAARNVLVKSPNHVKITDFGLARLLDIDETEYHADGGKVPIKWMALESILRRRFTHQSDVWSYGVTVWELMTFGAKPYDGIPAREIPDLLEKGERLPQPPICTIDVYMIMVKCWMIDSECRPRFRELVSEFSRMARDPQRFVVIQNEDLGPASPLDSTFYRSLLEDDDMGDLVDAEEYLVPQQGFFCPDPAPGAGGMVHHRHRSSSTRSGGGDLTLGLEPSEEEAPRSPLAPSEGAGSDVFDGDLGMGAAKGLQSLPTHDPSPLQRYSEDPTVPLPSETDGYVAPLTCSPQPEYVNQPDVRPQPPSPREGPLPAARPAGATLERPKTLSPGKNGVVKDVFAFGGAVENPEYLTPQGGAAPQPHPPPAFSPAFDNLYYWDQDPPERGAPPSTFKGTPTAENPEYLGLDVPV
Test [3] can be described thus: reduced viability of SK-BR-3 breast cancer cells – cell-based, 24 h, human, pilot screen (AID 572;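 active means viability at or below 10% of carrier control in both of two separate runs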;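 further: compound exposure lasted between 18 and 24 h rather than exactly 24 h; 100% = carrier-treated control wells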). The conditions noted are these: SK-BR-3 viability, CellTiter-Glo luminescence, at 10 µM, stronger effect = lower value. Background: Cellular ATP, detected with luciferase, serves as a proxy for viable cell number.
The nature of test [4]: HUVEC growth inhibition – cell-based, human, primary screen (AID 575;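 active means viability at or below 30% in both replicate assays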;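 further: 100% = median of untreated cell wells with 0.1% DMSO on each plate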). The conditions noted are these: HUVEC proliferation, CellTiter-Glo luminescence, 72 h; at 10 µM; stronger effect = lower value. An outline of the steps:
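System: primary human umbilical vein endothelial cells; Quantity: 1250 endothelial cells in each well; Buffer or medium: supplemented EBM, 2% fetal bovine serum; Doses: one dose, 10 µM final, 0.1% DMSO; Incubation: 72 h compound incubation; Technique: ATP-based CellTiter-Glo luminescent read; Evaluation: percent of median DMSO-control luminescence; Controls: vehicle and MePR control wells.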

The nature of test [5]: H69AR cell proliferation blockers – human, duplicate replicates, primary screen (AID 580;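 active means viability at or under a set limit in both replicates, limit being median viability minus 3 SD, cut at about 48% in these data, passing the limit was not always enough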;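 further: 100% = mean luminescence of untreated wells and 0% = no signal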). The note with it: H69AR lung tumor cells viability, ATP luminescence, 72 h; at 10 µM; stronger effect = lower value.
A short description of test [6]: MRP1 drug-resistance reversers in H69AR cells – cell-based, doxorubicin co-treatment, pilot screen (AID 601;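 active means viability loss from added drug above about 55%, and viability with drug at most 40%, in both replicates, limit read from the data, passing the limit was not always enough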). The conditions noted are these: CellTiter-Glo, 72 h, at 10 µM; for differential viability (reversal): stronger effect = higher value.
Test [7] can be described thus: yeast transport mutant growth inhibition pilot in 384-well plates, post-Golgi transport modulator project (AID 636; in the data active means inhibition above about 31%). The conditions noted are these: absorbance 615 nm, about 18 h, stronger effect = higher value.
Test [8] in a line: growth suppression of yeast trafficking mutant, preliminary HTS, modulators of trafficking downstream of Golgi apparatus project, 1536-format plate, OD 615 nm (AID 637). The note with it: yeast transport mutant growth, absorbance 615 nm, 18 h; stronger effect = higher value.
[9] abbreviates: H69AR cells + 2 uM doxorubicin, measured here: viability with 2 uM doxorubicin, stronger effect = lower value.
[10] abbreviates: H69AR cells, compound alone cytotoxicity.

Activity calls are given as the source filed them. Unless noted, no stated cut-off is given here; in the data, active means inhibition above about 30%; inactive means the rest.

For the compound `CC(C)N1C(=O)C2C(C(=O)NC3CCCCC3)C3C=CC2(O3)C1C(=O)NC1CCCC1` (stereo not given), the viability – broadly, a read-out of living cells in per cent, often relative to untreated cells – was 94.5% in test [1]; 94.5% (inactive) in test [3]; 107% (inactive) in test [4]; 109% (inactive) in test [5]; 93.5% in test [6] (setting [9]); 109% in test [6] (setting [10]). In addition, in test [2], the Her2 level is 87% (inactive). Also, the differential viability (reversal) in test [6] (H69AR cells + 2 uM doxorubicin) is 15.9% (inactive). Also, the results for the inhibition in test [7] and in test [8] were -4.67% (inactive) and -1.11% (inactive), respectively.

In the case of `Cc1nnc(SCc2nc3ccccc3s2)n1-c1ccccc1`, the viability in test [1] was 88%; in test [3] it was 88% (inactive); in test [4], 75.4% (inactive); in test [5] it was 76% (inactive); in test [6] (setting [9]), 81.3%; in test [6] (setting [10]), 76%. For the same compound, the Her2 level in test [2] is 83% (inactive). Further, in test [6] (H69AR cells + 2 uM doxorubicin), the differential viability (reversal) is -5.34% (inactive). Also, the inhibition (as a rule, the change of the read-out against control, counted positive when it falls) in test [7] is -6% (inactive); in test [8], -0.48% (inactive).

`CCCCCCC(C)n1[nH]c(=O)c2c(C)cc(=O)[nH]c21` (stereo not given): the viability in test [1] was 89.5%; in test [3], 89.5% (inactive); in test [4], 77.7% (inactive); in test [5] it was 94.2% (inactive); in test [6] (setting [9]), 98.6%; in test [6] (setting [10]), 94.2%. For the same compound, the Her2 level in test [2] was 107% (inactive). Further, the differential viability (reversal) in test [6] (H69AR cells + 2 uM doxorubicin) was -4.37% (inactive). Also, the figures for the inhibition in test [7] and in test [8] were -1.73% (inactive) and -7.54% (inactive), respectively.

For the compound `O=C1CC(c2ccc(S(=O)(=O)N3CCN(c4ccccc4)CC3)cc2)CN1` (stereo not given), the viability in test [1] is 96%; in test [3] it was 96% (inactive); in test [4], 93% (inactive); in test [5], 96.4% (inactive); in test [6] (setting [9]) it was 94.6%; in test [6] (setting [10]), 96.4%. In test [2], the Her2 level was 90% (inactive). Further, the differential viability (reversal) in test [6] (H69AR cells + 2 uM doxorubicin) is 1.82% (inactive). Moreover, the inhibition is -7.3% (inactive) in test [7] and -10% (inactive) in test [8].

In the case of `O=C(CCN1C(=O)C2C3C=CC(C3)C2C1=O)N1CCN(c2ccccc2Cl)CC1` (stereo not given), the viability is 97% in test [1]; 97% (inactive) in test [3]; 82.3% (inactive) in test [4]; 96% (inactive) in test [5]; 87.8% in test [6] (setting [9]); 96% in test [6] (setting [10]). The Her2 level in test [2] is 89.5% (inactive). In test [6] (H69AR cells + 2 uM doxorubicin), the differential viability (reversal) was 8.21% (inactive). Besides, the values for the inhibition in test [7] and in test [8] were -5% (inactive) and -3.17% (inactive), respectively.

Regarding `O=C(NCc1ccc(F)cc1)C1CCN(C(=O)NCc2ccccc2)CC1`, the viability in test [1] is 115%; in test [3] it was 115% (inactive); in test [4], 89.8% (inactive); in test [5], 101% (inactive); in test [6] (setting [9]), 93.8%; in test [6] (setting [10]) it was 101%. Also, in test [2], the Her2 level was 110% (inactive). Besides, the differential viability (reversal) in test [6] (H69AR cells + 2 uM doxorubicin) was 6.81% (inactive). For the same compound, the inhibition in test [7] was -3.38% (inactive); in test [8], -7.17% (inactive).

Take `CC(C)CCn1c(N)c(S(=O)(=O)c2cccs2)c2nc3ccccc3nc21`: the viability in test [1] is 171%; in test [3], 171% (inactive); in test [4] it was 49.8% (inactive); in test [5], 42.9% (active); in test [6] (setting [9]), 57.7%; in test [6] (setting [10]) it was 42.9%. For the same compound, the Her2 level in test [2] is 43% (active). Further, the differential viability (reversal) in test [6] (H69AR cells + 2 uM doxorubicin) was -14.9% (inactive). The results for the inhibition in test [7] and in test [8] were -3.95% (inactive) and -3.17% (inactive), respectively.

For the compound `COc1ccc(OC)c(Nc2cc(-c3ccccc3)nc(N)n2)c1`, the viability in test [1] is 72%; in test [3] it was 72% (inactive); in test [4] it was 34.2% (inactive); in test [5], 30.7% (active); in test [6] (setting [9]), 67.1%; in test [6] (setting [10]), 30.7%. For the same compound, the Her2 level in test [2] was 69% (inactive). The differential viability (reversal) in test [6] (H69AR cells + 2 uM doxorubicin) was -36.4% (inactive). The inhibition in test [7] is -5.92% (inactive); in test [8], -5.09% (inactive).

Turning to `CCOc1ccc(C2C=C(c3ccc(F)cc3)Nc3ncnn32)cc1` (stereo not given), the viability in test [1] was 91.5%; in test [3], 91.5% (inactive); in test [4] it was 81.2% (inactive); in test [5] it was 82.2% (inactive); in test [6] (setting [9]), 79.1%; in test [6] (setting [10]), 82.2%. Further, the Her2 level in test [2] is 87% (inactive). For the same compound, the differential viability (reversal) in test [6] (H69AR cells + 2 uM doxorubicin) was 3.07% (inactive). In addition, the inhibition was -4.42% (inactive) in test [7] and 9.34% (inactive) in test [8].

With `CCOC(=O)c1cc2c(=O)n3cccc(C)c3nc2n(Cc2ccco2)c1=NC(=O)c1cccnc1`, the viability was 92.5% in test [1]; 92.5% (inactive) in test [3]; 71.4% (inactive) in test [4]; 80.7% (inactive) in test [5]; 72.4% in test [6] (setting [9]); 80.7% in test [6] (setting [10]). The Her2 level in test [2] is 82% (inactive). For the same compound, in test [6] (H69AR cells + 2 uM doxorubicin), the differential viability (reversal) is 8.21% (inactive). Also, the inhibition is -1.71% (inactive) in test [7] and 2.58% (inactive) in test [8].

With `CC(=O)NCCOc1cccc(OCCNC(C)=O)c1`, the viability in test [1] is 94.5%; in test [3] it was 94.5% (inactive); in test [4], 103% (inactive); in test [5], 86.3% (inactive); in test [6] (setting [9]), 91.7%; in test [6] (setting [10]) it was 86.3%. Moreover, in test [2], the Her2 level is 122% (inactive). Besides, the differential viability (reversal) in test [6] (H69AR cells + 2 uM doxorubicin) was -5.34% (inactive). The inhibition in test [7] is 2.67% (inactive); in test [8] it was -3.17% (inactive).

Take `CCOC(=O)C1CCN(C(=O)C2(NC(=O)Nc3ccccc3Cl)CCCCC2)CC1`: the viability in test [1] was 133%; in test [3] it was 133% (inactive); in test [4] it was 105% (inactive); in test [5], 87.9% (inactive); in test [6] (setting [9]), 80.2%; in test [6] (setting [10]), 87.9%. The Her2 level in test [2] was 98% (inactive). Moreover, the differential viability (reversal) in test [6] (H69AR cells + 2 uM doxorubicin) was 7.69% (inactive). For the same compound, the inhibition in test [7] is -1.95% (inactive); in test [8] it was -1.11% (inactive).

Regarding `CCCOc1ccc(/C(O)=C2/C(=O)C(=O)N(CCCOC)C2c2ccncc2)cc1` (stereo not given), the viability was 98% in test [1]; 98% (inactive) in test [3]; 110% (inactive) in test [4]; 94.5% (inactive) in test [5]; 86.7% in test [6] (setting [9]); 94.5% in test [6] (setting [10]). Further, the Her2 level in test [2] was 84% (inactive). Also, in test [6] (H69AR cells + 2 uM doxorubicin), the differential viability (reversal) is 7.81% (inactive). Also, the inhibition in test [7] was -9.46% (inactive); in test [8], 3.67% (inactive).

As for `CCCC1(C(=O)OCC)NC(c2ccc(N(C)C)cc2)C2C(=O)N(c3ccc(F)cc3)C(=O)C21` (stereo not given), the viability in test [1] is 90%; in test [3], 90% (inactive); in test [4], 104% (inactive); in test [5], 112% (inactive); in test [6] (setting [9]) it was 98.2%; in test [6] (setting [10]), 112%. In addition, the Her2 level in test [2] was 97% (inactive). Also, in test [6] (H69AR cells + 2 uM doxorubicin), the differential viability (reversal) is 13.8% (inactive). For the same compound, the figures for the inhibition in test [7] and in test [8] were 0% (inactive) and -2.67% (inactive), respectively.
